# ChEMBL document CHEMBL1139338, “Comparison of benzil and trifluoromethyl ketone (TFK)-mediated carboxylesterase inhibition using classical and 3D-quantitative structure-activity relationship analysis” (Bioorg Med Chem, 2009)
# Legend:
# [1] = Lipophilicity, log P of the compound; type: physicochemical; conditions: octanol/water
# In short: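 Computed log P from the ClogP program. The values in parentheses beside them are measured log P taken from literature sources, not measured in this work.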
# [2] = Inhibition of rabbit carboxylesterase; design: species or system Oryctolagus cuniculus
# [3] = Inhibition of human intestinal carboxylesterase
# [4] = Inhibition of human intestinal carboxylesterase after 5 mins
# Liver carboxylesterase 1 [5] = biological target: T1, Liver carboxylesterase 1 (Homo sapiens, UniProt P23141); test: Inhibition of human carboxylesterase 1 after 5 mins
# T1 sequence (P23141 whole entry): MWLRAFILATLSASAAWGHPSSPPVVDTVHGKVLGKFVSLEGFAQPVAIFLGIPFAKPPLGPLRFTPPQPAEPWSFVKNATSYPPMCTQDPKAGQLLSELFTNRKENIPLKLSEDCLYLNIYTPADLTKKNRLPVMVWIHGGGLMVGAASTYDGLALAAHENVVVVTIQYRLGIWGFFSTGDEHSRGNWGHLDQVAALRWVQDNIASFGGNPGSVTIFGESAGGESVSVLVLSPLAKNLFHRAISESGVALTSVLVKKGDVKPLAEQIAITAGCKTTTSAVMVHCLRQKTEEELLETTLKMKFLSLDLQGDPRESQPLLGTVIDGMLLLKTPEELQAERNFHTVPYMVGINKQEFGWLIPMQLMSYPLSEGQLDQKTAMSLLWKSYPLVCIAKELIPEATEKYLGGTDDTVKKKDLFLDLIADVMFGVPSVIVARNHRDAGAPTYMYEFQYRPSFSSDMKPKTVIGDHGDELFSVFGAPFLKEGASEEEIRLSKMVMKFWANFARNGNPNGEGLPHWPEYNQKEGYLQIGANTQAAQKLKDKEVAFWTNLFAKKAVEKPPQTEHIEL
# [6] = Inhibition of rabbit carboxylesterase after 5 mins; design: species or system Oryctolagus cuniculus
# [7] = Inhibition of human intestinal carboxylesterase after 24 hrs
# Liver carboxylesterase 1 [8] = biological target: T1, Liver carboxylesterase 1; test: Inhibition of human carboxylesterase 1 after 24 hrs
# [9] = Inhibition of rabbit carboxylesterase after 24 hrs; design: species or system Oryctolagus cuniculus
SMILES,logP ([1]; read-out: logP),pKi [2],pKi [4],Ki (Liver carboxylesterase 1 [5]),pKi [6],pKi [7],Ki (Liver carboxylesterase 1 [8]),pKi [9],further results
CC(=O)Oc1ccc2c(C)cc(=O)oc2c1,2.11,,,,,,,,
O=C(C(=O)c1ccc2ccccc2c1)c1ccc2ccccc2c1,5.73,8.98,,,,,,,
COc1ccc(C(=O)C(=O)c2ccc(OC)cc2)cc1,3.61,6.24,,,,,,,
O=C(C(=O)c1ccc(Br)c([N+](=O)[O-])c1)c1ccc(Br)c([N+](=O)[O-])c1,-1.38,8.06,,,,,,,
O=C(C(=O)c1cccc([N+](=O)[O-])c1)c1cccc([N+](=O)[O-])c1,-3.2,6.57,,,,,,,
COc1ccc(C(=O)C(=O)c2ccccc2Cl)cc1OC,4.04,7.44,,,,,,,
Cc1ccc(C(=O)C(=O)c2ccccc2)cc1[N+](=O)[O-],0.59,7.92,,,,,,,
O=C(C(=O)c1ccc(Cl)cc1)c1ccc(Cl)cc1,4.9,8.02,,,,,,,
O=C(C(=O)c1ccc(Cl)cc1)c1ccccc1,4.17,7.62,,,,,,,
O=C(C(=O)c1ccc(CBr)cc1)c1ccccc1,4.16,7.82,,,,,,,
Cc1ccc(C(=O)C(=O)c2ccc(Cl)cc2)cc1,4.67,7.79,,,,,,,
O=C(C(=O)c1ccc(F)cc1)c1ccc(F)cc1,3.76,,,,,,,,pKi [3]: 6.78
COc1ccc(C(=O)C(=O)c2ccccc2)cc1,3.6,6.7,,,,,,,
O=C(C(=O)c1ccc([N+](=O)[O-])cc1)c1ccccc1,0.09,7.66,,,,,,,
O=C(C(=O)c1ccc(Br)s1)c1ccc(Br)s1,4.61,8.15,,,,,,,
Cc1ccc(C(=O)C(=O)c2ccc(C)cc2)cc1,4.38,7.3,,,,,,,
Cc1ccc(C(=O)C(=O)c2ccccc2)cc1C,4.33,6.97,,,,,,,
O=C(C(=O)c1cc(F)c(F)c(F)c1)c1cc(F)c(F)c(F)c1,4.07,,,,,,,,pKi [3]: 6.59
O=C(C(=O)c1c(Cl)c(Cl)c(Cl)c(Cl)c1Cl)c1c(F)c(F)c(F)c(F)c1F,7.2,6.08,,,,,,,
CCCCCCCCCCSCC(=O)C(F)(F)F,,,6.82,129 nM,6.8,8.34,3.98 nM,8.55,
CCCCCCCCCCCCSCC(=O)C(F)(F)F,,,7.82,70.8 nM,6.8,8.27,7.41 nM,8.48,
O=C(C(=O)c1ccc(C(=O)C(=O)c2ccccc2)cc1)c1ccccc1,4.89,8.21,,,,,,,
O=C(C(=O)c1ccccc1Cl)c1ccccc1Cl,4.9,6.66,,,,,,,
O=C(C(=O)c1ccc([N+](=O)[O-])cc1[N+](=O)[O-])c1ccccc1,-3.2,6.28,,,,,,,
O=C(O)c1ccc(C(=O)C(=O)c2ccccc2)cc1,3.39,7.19,,,,,,,

SMILES,logP ([1]; read-out: logP),pKi [2],pKi [4],Ki (Liver carboxylesterase 1 [5]),pKi [6],pKi [7],Ki (Liver carboxylesterase 1 [8]),pKi [9],further results
Cc1ccc(C(=O)C(=O)c2ccccc2)cc1,3.88,6.92,,,,,,,
O=C(C(=O)c1ccccn1)c1ccccn1,0.9,6.32,,,,,,,
CCCCSCC(=O)C(F)(F)F,,,5.77,794 nM,6.38,7.78,5.37 nM,8.11,
COc1cccc(C(=O)C(=O)c2cccc(OC)c2)c1,3.61,7.14,,,,,,,
CCCCCCSCC(=O)C(F)(F)F,,,6.25,331 nM,6.6,8.19,5.25 nM,8,
CCCCCCOCC(O)(O)C(F)(F)F,,,5.04,3310 nM,5.57,8.92,1 nM,8.77,
CCCCCCS(=O)(=O)CC(O)(O)C(F)(F)F,,,4.56,9770 nM,4.82,8.43,0.708 nM,7.46,
CC(=O)Oc1ccccc1[N+](=O)[O-],1.5,,,,,,,,
CCCCCCCC[S+]([O-])CC(O)(O)C(F)(F)F (stereo unspecified),,,5.62,14800 nM,5.31,9.3,0.603 nM,8.19,
CCCCCCCCS(=O)(=O)CC(O)(O)C(F)(F)F,,,5.33,1510 nM,5.32,8.24,0.603 nM,7.43,
CCCCCC[S+]([O-])CC(O)(O)C(F)(F)F (stereo unspecified),,,4.17,79400 nM,4.64,9.3,3.31 nM,7.66,
O=C(CSCCc1ccccc1)C(F)(F)F,,,6.12,120 nM,6.39,8.32,6.46 nM,8.26,
CCCCCCCCCCCC[S+]([O-])CC(O)(O)C(F)(F)F (stereo unspecified),,,7.27,1910 nM,5.96,9.4,0.398 nM,8.85,
CCCCCCCCCC[S+]([O-])CC(O)(O)C(F)(F)F (stereo unspecified),,,5.72,5250 nM,5.6,9.3,0.501 nM,8.52,
CCCCCCCCCCCCS(=O)(=O)CC(O)(O)C(F)(F)F,,,7.49,741 nM,6.82,9,0.398 nM,9.15,
CCCCCCCCCCS(=O)(=O)CC(O)(O)C(F)(F)F,,,7.1,794 nM,6.66,8.96,0.302 nM,8.8,
COc1cc(Br)ccc1C(=O)C(=O)c1ccc(Br)cc1OC,4.68,7.27,,,,,,,
OC(O)(CSCCc1ccccc1)C(F)(F)F,,,4.29,13800 nM,4.87,6.93,6.03 nM,6.97,
CCCCCCCCCCC(=O)C(F)(F)F,,,7.66,151 nM,6.85,5.69,2.29 nM,5.49,
CCCCCCCCSCC(=O)C(F)(F)F,,,6.66,191 nM,6.82,8.46,4.17 nM,8.11,
CC(=O)Oc1ccccc1C(=O)O [ASPIRIN],1.02,,,,,,,,
COC(=O)[C@H]1[C@@H](OC(=O)c2ccccc2)C[C@@H]2CC[C@H]1N2C [COCAINE],2.57,,,,,,,,
CC(=O)Oc1ccc2c3c1O[C@H]1[C@@H](OC(C)=O)C=C[C@H]4[C@@H](C2)N(C)CC[C@@]341 [DIACETYLMORPHINE],1.5,,,,,,,,
CC[C@H](C)C(=O)O[C@H]1C[C@@H](C)C=C2C=C[C@H](C)[C@H](CC[C@@H]3C[C@@H](O)CC(=O)O3)[C@H]21 [LOVASTATIN],4.3,,,,,,,,
CC1(C)C(C=C(Cl)Cl)C1C(=O)OCc1cccc(Oc2ccccc2)c1 (stereo unspecified) [PERMETHRIN],,,,,,,,,logP [1]: 7.38
